The record followed here is ChEMBL document CHEMBL1123442 (J Med Chem, 1986).

The source made the active and inactive calls. The rule behind the calls is not given here. A value given as a limit tells only on which side of the number the result lay.

The term IC50 denotes the concentration that gives 50% inhibition. A lower IC50 goes with greater potency in that assay.

Assay [1] deals with Lewis lung carcinoma cell line. Kind of assay: Evaluated in vivo for antitumor activity against Lewis lung carcinoma; g denotes ILS of 50% could not be reached at any dose level. It is filed as functional, organism-based. Particulars: Mus musculus. The method, boiled down: (§1)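 Mice inoculated intravenously with 10^6 Lewis lung carcinoma cells, then drug intraperitoneally in 0.1 mL 30% v/v ethanol-water on days 5, 9 and 13. D50 (mg/kg per day for 50% ILS) taken from dose-response graph. ILS at optimal dose versus untreated tumor-bearing controls. Survivors counted at 40 days.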

Another assay relates to HCT-8. Nature of the assay: In vitro for cytotoxicity against human colon tumor cells (HCT-8) in culture. The assay is classed as functional, cell-based.
For assay [2], the system named is P388. Nature of the assay: In vivo for antitumor activity against P388 leukemia. It is filed as functional, Mus musculus. The method, boiled down: (§2)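 Mice given 10^6 P388 leukemia cells intraperitoneally, then drug intraperitoneally in 0.1 mL 30% v/v ethanol-water on days 1, 5 and 9. D50 (mg/kg per day giving 50% ILS) read from dose-response graph. ILS at optimal dose versus untreated controls. Long-term survival counted at 30 days.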

The subject of another assay is poly[d(A-T)]. Nature of the assay: Binding constant relative to amsacrine (Δlog K) for DNA binding by ethidium bromide displacement. Particulars: Bos taurus.
Assay [3] has as its system Lewis lung carcinoma cell line. Kind of assay: Evaluated in vivo for antitumor activity against Lewis lung carcinoma; i denotes Inactive. The assay is classed as functional, organism-based. Particulars: Mus musculus. The method, boiled down:
as §1

Assay [4] deals with Lewis lung carcinoma cell line. Nature of the assay: In vivo for antitumor activity against Lewis lung carcinoma. It is filed as functional, Mus musculus. The method, boiled down:
as §1

A further assay deals with L1210. Kind of assay: In vitro for cytotoxicity against murine leukemia cells (L1210). It is filed as functional, cell-based. The following applies: Mus musculus.
Assay [5] has as its system P388. Nature of the assay: In vivo for antitumor activity against P388 leukemia. The assay is classed as functional, Mus musculus. The method, boiled down:
as §2

In assay [6] the test system is P388. Kind of assay: Evaluated in vivo for antitumor activity against P388 leukemia; g denotes ILS of 50% could not be reached at any dose level. It is filed as functional, organism-based. Particulars: Mus musculus. An outline of the steps: as §2
For assay [7], the system named is P388. Nature of the assay: Compound was evaluated in vivo for antitumor activity against P388 leukemia; i denotes Inactive. The assay is classed as functional, organism-based. The following applies: Mus musculus. The method, boiled down:
as §2

As for `CNc1cc(NS(C)(=O)=O)ccc1Nc1c2ccccc2nc2cc([N+](=O)[O-])ccc12`, the figures for the D50 result (in assay [1]; in the assay on P388 [5]) were “ILS of 50% could not be reached” and 3 mg/kg, respectively. Also, the figures for the 50% inhibitory concentration (IC50) in the assay with HCT-8 and in the assay on L1210 were 0.14 µM and 0.11 µM, respectively. Besides, the results for the OD (with P388 [2]; in assay [4]) were 5.9 mg/kg and 8.9 mg/kg, respectively. The same molecule registered a Δlog K in the assay on poly[d(A-T)] of 6.72. Also, the ILSmax entry in assay [3] is “inactive”. Further, in the assay on P388 [5], the ILSmax amounted to 70%.

Turning to `CNc1cc(NS(C)(=O)=O)ccc1Nc1c2ccccc2nc2ccc(OC)cc12`, the D50 result (in [1]; in the assay on P388 [6]) was “ILS of 50% could not be reached” in each case. For the same molecule, the results for the IC50 in the assay on HCT-8 and in the assay on L1210 were 1.9 µM and 1.2 µM, respectively. In addition, the results for the OD (in the assay with P388 [2]; in assay [4]) were 100 mg/kg and 150 mg/kg, respectively. For the same molecule, the Δlog K in the assay on poly[d(A-T)] is 5.8. Besides, in assay [3], the ILSmax entry was “inactive”. Besides, the ILSmax in the assay with P388 [5] was 25%.

In the case of `CNc1cc(NS(C)(=O)=O)ccc1Nc1c2ccccc2nc2c(C)ccc(C)c12`, the IC50 turned out to be 2.1 µM in the assay on HCT-8 and 1.7 µM in the assay on L1210. Also, in the assay on P388 [2], the OD is 65 mg/kg. For the same molecule, the D50 result in the assay on P388 [6] is recorded as “ILS of 50% could not be reached”. Besides, in the assay with poly[d(A-T)], the Δlog K stood at 6.18. Besides, the ILSmax entry in the assay with P388 [7] is “inactive”.

For `CNc1cc(NS(C)(=O)=O)ccc1Nc1c2ccccc2nc2ccc(Cl)cc12`, the D50 entry (in [1]; in the assay with P388 [6]) was “ILS of 50% could not be reached” throughout. Also, the IC50 in the assay on HCT-8 was 2.5 µM; with L1210, more than 1.6 µM. Also, the OD with P388 [2] was found to be 100 mg/kg; in [4], 150 mg/kg. Further, the ILSmax result (in [3]; in the assay on P388 [7]) was “inactive” in each case.

Take `CNC(=O)c1cccc2c(Nc3ccc(NS(C)(=O)=O)cc3NC)c3ccc(Cl)cc3nc12`: the values for the D50 result (in assay [1]; in the assay on P388 [5]) were “ILS of 50% could not be reached” and 30 mg/kg, respectively. Also, the IC50 amounted to 1.9 µM with HCT-8 and 0.11 µM with L1210. In addition, the figures for the OD (with P388 [2]; in assay [4]) were 45 mg/kg and 30 mg/kg, respectively. In the assay on poly[d(A-T)], the Δlog K was found to be 6.79. For the same molecule, in assay [3], the ILSmax entry was “inactive”. Further, the ILSmax in the assay with P388 [5] was determined as 61%.

On to `CNc1cc(NS(C)(=O)=O)ccc1Nc1c2ccccc2nc2c(Br)cccc12`, for which the D50 entry (in assay [1]; in the assay with P388 [6]) was “ILS of 50% could not be reached” in each case. Also, the concentration for half-maximal inhibition (IC50) in the assay with HCT-8 is 1.8 µM; in the assay with L1210 it was 0.19 µM. Further, the OD (in the assay with P388 [2]; in [4]) was 100 mg/kg throughout. The same molecule showed a Δlog K with poly[d(A-T)] of 6.37. The ILSmax result in assay [3] was “inactive”. The molecule further gave an ILSmax in the assay on P388 [5] of 35%.

Take `CNc1cc(NS(C)(=O)=O)ccc1Nc1c2ccccc2nc2cc(I)ccc12`: the results for the D50 entry (in assay [1]; with P388 [5]) were “ILS of 50% could not be reached” and 10 mg/kg, respectively. Further, the IC50 in the assay on HCT-8 is 0.079 µM; with L1210, 0.029 µM. Besides, the OD in the assay on P388 [2] amounted to 45 mg/kg; in assay [4], 30 mg/kg. In the assay with poly[d(A-T)], this molecule had a Δlog K of 6.42. Further, the ILS max entry in [3] is “inactive”. The ILSmax in the assay with P388 [5] was 70%.

`CNC(=O)c1ccc(Cl)c2c(Nc3ccc(NS(C)(=O)=O)cc3NC)c3ccccc3nc12`: the half-inhibitory concentration (IC50) in the assay on HCT-8 is 4.8 µM; in the assay on L1210 it was more than 1.6 µM. Besides, the OD in the assay with P388 [2] was 150 mg/kg. Moreover, the D50 entry in the assay on P388 [6] is recorded as “ILS of 50% could not be reached”. For the same molecule, the Δlog K in the assay with poly[d(A-T)] came out at 6.75. The molecule also showed an ILSmax in the assay with P388 [5] of 38%.

Consider `CNc1cc(NS(C)(=O)=O)ccc1Nc1c2ccccc2nc2c1ccc1ccccc12`, for which the values for the D50 result (in [1]; in the assay with P388 [5]) were “ILS of 50% could not be reached” and 45 mg/kg, respectively. Moreover, the IC50 in the assay with HCT-8 worked out at 0.4 µM; in the assay on L1210, 0.189 µM. The results for the OD (in the assay on P388 [2]; in assay [4]) were 45 mg/kg and 20 mg/kg, respectively. This molecule also gave a Δlog K in the assay on poly[d(A-T)] of 7.46. For the same molecule, the ILSmax entry in [3] is “inactive”. Moreover, the ILSmax in the assay with P388 [5] is reported as 50%.

As for `CNc1cc(NS(C)(=O)=O)ccc1Nc1c2ccccc2nc2c(C(=O)NCC(N)=O)cccc12`, the D50 entry was “ILS of 50% could not be reached” in [1] and 45 mg/kg with P388 [5]. Moreover, the 50% inhibitory concentration (IC50) in the assay on HCT-8 is more than 0.104 µM; in the assay on L1210, 3.5 µM. The OD came to 68 mg/kg with P388 [2] and 45 mg/kg in assay [4]. Moreover, the Δlog K in the assay with poly[d(A-T)] worked out at 5.57. The ILSmax result in assay [3] was “inactive”. For the same molecule, in the assay with P388 [5], the ILSmax is 87%.

As to `CNc1cc(NS(C)(=O)=O)ccc1Nc1c2ccccc2nc2cc(NC(=O)OC)ccc12`, the values for the D50 result (in assay [1]; with P388 [5]) were “ILS of 50% could not be reached” and 1.5 mg/kg, respectively. Also, the IC50 in the assay on HCT-8 was 0.715 µM; in the assay on L1210, 0.076 µM. Further, the OD worked out at 13.3 mg/kg with P388 [2] and 8.9 mg/kg in assay [4]. Besides, in the assay on poly[d(A-T)], the Δlog K worked out at 7.21. Also, the ILSmax result in assay [3] was “inactive”. Further, the ILSmax in the assay on P388 [5] turned out to be 135%.

For the molecule `CNc1cc(NS(C)(=O)=O)ccc1Nc1c2ccccc2nc2c(C(N)=O)cccc12`, the D50 entry in [1] was “ILS of 50% could not be reached”; with P388 [5] it was 25 mg/kg. In addition, the values for the IC50 in the assay with HCT-8 and with L1210 were 2.8 µM and 0.56 µM, respectively. Besides, the OD in the assay with P388 [2] stood at 45 mg/kg; in assay [4], 30 mg/kg. Also, the Δlog K with poly[d(A-T)] is 6.28. Also, the ILSmax entry in assay [3] is “inactive”. This molecule also registered an ILSmax with P388 [5] of 109%.
